Results taken from ChEMBL document CHEMBL2016433 (Bioorg Med Chem, 2012).
Calls of active or inactive are those of the source.

Experiments:
U-937 [1] = assay: Induction of apoptosis in human U937 cells after 24 hrs by acridine orange staining based microscopy; assay type: functional, cell-based
In short: (§1)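 U937 cells were treated for 24 h at 37 °C with 1–100 µM compound or vehicle, then stained with acridine orange. Over 600 cells were scored by fluorescence microscopy; apoptosis was defined as uniformly stained nuclei with chromatin condensation or nuclear fragmentation. Mean and SD of at least three determinations.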

U-937 [2] = assay: Cytotoxicity against human U937 cells assessed as induction of cell death at 1 to 100 microM after 24 hrs by trypan blue exclusion method; assay type: functional, cell-based
U-937 [3] = assay: Induction of cell death in human U937 cells assessed at 1 to 100 microM after 24 hrs by trypan blue exclusion method relative to untreated control; assay type: functional
In short: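 U937 cells (5×10^4 per well) exposed for 24 h at 37 °C, 5% CO₂ to 1 in 10 serial dilutions from 1 to 100 µM in RPMI-1640 with 5% FBS. Compounds came from 20 mM stocks in DMSO or medium. Controls got vehicle at equal amounts. Membrane-permeable cells were counted by trypan blue exclusion in a haemocytometer and expressed as percent. Mean and standard deviation from at least three determinations.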

U-937 [4] = assay: Induction of apoptosis in human U937 cells expressing mouse Bcl-2 gene assessed as expression of Bcl-2 protein at 1 to 100 uM by acridine orange based microscopy; assay type: functional, cell-based
In short: (§2)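 U937 stable transfectants carrying murine bcl-2 (U937mBCL2) or empty pMEP vector were kept in medium with hygromycin B 50 µg/mL. They were treated for 24 h with compound or DMSO. Apoptotic nuclei were scored by fluorescence microscopy after acridine orange staining; mean and SD of three determinations.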

U-937 [5] = assay: Induction of apoptosis in human U937 cells expressing pMEP assessed as expression of Bcl-2 protein at 1 to 100 uM by acridine orange based microscopy; assay type: functional, cell-based; in short: as §2
MOLT-3 [6] = assay: Cytotoxicity against human MOLT3 cells assessed as cell viability after 24 hrs; assay type: functional, cell-based; conditions: MOLT-3, 24 h
MOLT-3 [7] = assay: Cytotoxicity against human MOLT3 cells after 24 hrs by trypan blue exclusion assay; assay type: functional
MOLT-3 [8] = assay: Induction of apoptosis in human MOLT3 cells after 24 hrs by acridine orange staining based fluorescence microscopy; assay type: functional
In short: (§3)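 HeLa, MOLT-3 and THP-1 cells were treated with increasing concentrations for 24 h, then stained with acridine orange and more than 600 cells scored by fluorescence microscopy for condensed or fragmented nuclei. AC30 is the concentration giving 30% apoptotic cells, from a best-fit curve versus log concentration.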

THP-1 [9] = assay: Cytotoxicity against human THP1 cells assessed as cell viability after 24 hrs; assay type: functional, cell-based; conditions: THP-1, 24 h
THP-1 [10] = assay: Cytotoxicity against human THP1 cells after 24 hrs by trypan blue exclusion assay; assay type: functional
THP-1 [11] = assay: Induction of apoptosis in human THP1 cells after 24 hrs by acridine orange staining based fluorescence microscopy; assay type: functional; in short: as §3
HeLa [12] = assay: Cytotoxicity against human HeLa cells assessed as cell viability after 24 hrs; assay type: functional, cell-based
In short: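 MOLT-3, THP-1 and HeLa cells were treated with increasing concentrations for 24 h at 37 °C, 5% CO₂. Total cells were counted by haemocytometer with trypan blue. IC50 is the concentration cutting total cell count by 50%, taken from a best-fit curve of the value versus log concentration.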

HeLa [13] = assay: Cytotoxicity against human HeLa cells after 24 hrs by trypan blue exclusion assay; assay type: functional
In short: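 MOLT-3, THP-1 or HeLa cells were grown in RPMI 1640 with 5–10% FBS; for THP-1 the medium also held 10 mM HEPES, 1 mM pyruvate and 4.5 g/L glucose. Cells were seeded in 96 wells with increasing compound concentrations and incubated 24 h at 37 °C, 5% CO₂. CC30 is the concentration giving 30% trypan blue-positive cells, taken from a best-fit curve of y versus log x.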

HeLa [14] = assay: Induction of apoptosis in human HeLa cells after 24 hrs by acridine orange staining based fluorescence microscopy; assay type: functional; in short: as §3
HT-29 [15] = assay: Cytotoxicity against human HT-29 cells assessed as cell viability after 48 hrs; assay type: functional, cell-based; conditions: HT-29, 48 h
In short: (§4)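 HT-29, HepG2 and MCF7 cells were treated in wells with increasing concentrations for 48 h at 37 °C, 5% CO₂. Total cell count was taken by haemocytometer. IC50 is the concentration inhibiting total count by 50%, from a best-fit curve of the value versus log concentration.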

HT-29 [16] = assay: Cytotoxicity against human HT-29 cells after 48 hrs by trypan blue exclusion assay; assay type: functional
In short: (§5)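 Adherent HT-29, HepG2 and MCF7 cells were seeded in 96 wells with increasing concentrations and incubated 48 h at 37 °C, 5% CO₂. Trypan blue exclusion was done directly in the culture wells. CC30 is the concentration giving 30% cytotoxicity, from a best-fit curve versus log concentration.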

HT-29 [17] = assay: Cytotoxicity against human HT-29 cells assessed as compound concentration causing 30% reduction in formazan product formation after 48 hrs by MTS assay; assay type: functional; conditions: HT-29, 48 h
In short: (§6)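 HT-29, HepG2 and MCF7 cells were exposed to increasing concentrations for 48 h. MTS reagent was then added directly to the wells, incubated a further 4 h, and absorbance read at 490 nm. MAIC30 is the concentration reducing formazan formation by 30%, from a best-fit curve versus log concentration.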

HepG2 [18] = assay: Cytotoxicity against human HepG2 cells assessed as cell viability after 48 hrs; assay type: functional, cell-based; conditions: HepG2, 48 h; in short: as §4
HepG2 [19] = assay: Cytotoxicity against human HepG2 cells after 48 hrs by trypan blue exclusion assay; assay type: functional; in short: as §5
HepG2 [20] = assay: Cytotoxicity against human HepG2 cells assessed as compound concentration causing 30% reduction in formazan product formation after 48 hrs by MTS assay; assay type: functional; conditions: HepG2, 48 h; in short: as §6
MCF7 [21] = assay: Cytotoxicity against human MCF7 cells assessed as cell viability after 48 hrs; assay type: functional, cell-based; conditions: MCF7, 48 h; in short: as §4
MCF7 [22] = assay: Cytotoxicity against human MCF7 cells after 48 hrs by trypan blue exclusion assay; assay type: functional; in short: as §5
MCF7 [23] = assay: Cytotoxicity against human MCF7 cells assessed as compound concentration causing 30% reduction in formazan product formation after 48 hrs by MTS assay; assay type: functional; conditions: MCF7, 48 h; in short: as §6
U-937 [24] = assay: Induction of apoptosis in human U937 cells at 100 uM after 24 hrs by acridine orange staining based microscopy; assay type: functional, cell-based; in short: as §1
U-937 [25] = assay: Cytostatic against human U937 cells assessed as reduction in absolute number of total cells after 24 hrs by haemocytometry; assay type: functional, cell-based
In short: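 U937 cells, 5×10^4 per well in RPMI-1640 with 5% FBS, 2 mM L-glutamine and penicillin-streptomycin, were exposed to 1 in 10 serial dilutions from 100 µM to 1 µM (stocks 20 mM in DMSO or medium), or to vehicle, for 24 h at 37 °C in CO₂. Total cells were counted by haemocytometer; mean and SD of at least three determinations.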

Structure (SMILES)	Activity (U-937 [1])	Activity (U-937 [2])	Activity (U-937 [3])	IC50 (MOLT-3 [6])	CC30 (MOLT-3 [7])	AC30 (MOLT-3 [8])	IC50 (THP-1 [9])	CC30 (THP-1 [10])	AC30 (THP-1 [11])	other results
CCc1c(CSS[C@@H]2O[C@H](COC(C)=O)[C@@H](OC(C)=O)[C@H](OC(C)=O)[C@H]2OC(C)=O)c(CC)c(CSS[C@@H]2O[C@H](COC(C)=O)[C@@H](OC(C)=O)[C@H](OC(C)=O)[C@H]2OC(C)=O)c(CC)c1CSS[C@@H]1O[C@H](COC(C)=O)[C@@H](OC(C)=O)[C@H](OC(C)=O)[C@H]1OC(C)=O	inactive	Active	25%	–	–	–	–	–	–	–
CC(=O)OC[C@H]1O[C@@H](SSCc2c(C)c(CSS[C@@H]3O[C@H](COC(C)=O)[C@@H](OC(C)=O)[C@H](OC(C)=O)[C@H]3OC(C)=O)c(C)c(CSS[C@@H]3O[C@H](COC(C)=O)[C@@H](OC(C)=O)[C@H](OC(C)=O)[C@H]3OC(C)=O)c2C)[C@H](OC(C)=O)[C@@H](OC(C)=O)[C@@H]1OC(C)=O	inactive	Active	25%	–	–	–	–	–	–	–
CCc1c(CSS[C@@H]2O[C@H](CO)[C@@H](O)[C@H](O)[C@H]2O)c(CC)c(CSS[C@@H]2O[C@H](CO)[C@@H](O)[C@H](O)[C@H]2O)c(CC)c1CSS[C@@H]1O[C@H](CO)[C@@H](O)[C@H](O)[C@H]1O	inactive	Active	25%	–	–	–	–	–	–	–
CC(=O)OC[C@H]1O[C@@H](SSCc2ccc(CSS[C@@H]3O[C@H](COC(C)=O)[C@H](OC(C)=O)[C@H](OC(C)=O)[C@H]3OC(C)=O)cc2)[C@H](OC(C)=O)[C@@H](OC(C)=O)[C@H]1OC(C)=O	–	Active	–	> 100 µM	29 µM	24 µM	> 100 µM	93 µM	88 µM	Activity (U-937 [4]): inactive; Activity (U-937 [5]): Active; IC50 (HeLa [12]): > 100 µM; CC30 (HeLa [13]): >100 µM; AC30 (HeLa [14]): 62 µM; IC50 (HT-29 [15]): 63 µM; CC30 (HT-29 [16]): 61 µM; IC30 (HT-29 [17]): 23 µM; IC50 (HepG2 [18]): 51 µM; CC30 (HepG2 [19]): 98 µM; IC30 (HepG2 [20]): 30 µM; IC50 (MCF7 [21]): 38 µM; CC30 (MCF7 [22]): 69 µM; IC30 (MCF7 [23]): 63 µM; Activity (U-937 [24]): Active
CCc1c(CSS[C@@H]2O[C@H](COC(C)=O)[C@H](OC(C)=O)[C@H](OC(C)=O)[C@H]2OC(C)=O)c(CC)c(CSS[C@@H]2O[C@H](COC(C)=O)[C@H](OC(C)=O)[C@H](OC(C)=O)[C@H]2OC(C)=O)c(CC)c1CSS[C@@H]1O[C@H](COC(C)=O)[C@H](OC(C)=O)[C@H](OC(C)=O)[C@H]1OC(C)=O	inactive	inactive	25%	–	–	–	–	–	–	Activity (U-937 [25]): Dose-dependent effect
CC(=O)OC[C@H]1O[C@@H](S)[C@H](OC(C)=O)[C@@H](OC(C)=O)[C@H]1OC(C)=O	inactive	–	–	> 100 µM	>100 µM	>100 µM	> 100 µM	>100 µM	>100 µM	–
